# Assay outcomes: PubChem BioAssay, several laboratories
# This is a sample that favours compounds with a hit; in the whole collection about 2.3% have one here.
# TRPC6 activator: mouse TRPC6 channel activation; Q61143; HEK293-TRPC6 membrane potential dye fluorescence; active compounds read high; B-score at 10 µM; 0.13% of 310,000 active;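 active = B-score of the integrated fluorescence ratio above library mean plus 3 SD, and starting fluorescence ratio within library mean plus 5 SD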;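 also: higher score means more depolarization so channel activation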
# TRPC6 inhibitor: blocks the mouse TRPC6 cation channel; Q61143; HEK293-TRPC6, membrane potential dye, ACh-evoked depolarization; active compounds read low; B-score at 10 µM; 1.1% of 310,000 active;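 active = B-score under library mean minus 3 SD, initial fluorescence not abnormally high, positive integrated signal ratio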;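 also: B-score derived from integrated fluorescence ratio over the kinetic read; more negative B-score means stronger inhibition of depolarization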
# TRPC4 block: inhibitors of mouse TRPC4 channel; Q9QUQ5; HEK293 TRPC4beta/mu-opioid, DAMGO-evoked Fluo4 calcium flux; active compounds read low; B-score at 10 µM; 0.39% of 300,000 active; AID 2247;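 active = B-score over 3 SD under the library average, no early fluorescence shift, positive overall ratio signal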
# Target sequence (Q9QUQ5 whole entry, looked up): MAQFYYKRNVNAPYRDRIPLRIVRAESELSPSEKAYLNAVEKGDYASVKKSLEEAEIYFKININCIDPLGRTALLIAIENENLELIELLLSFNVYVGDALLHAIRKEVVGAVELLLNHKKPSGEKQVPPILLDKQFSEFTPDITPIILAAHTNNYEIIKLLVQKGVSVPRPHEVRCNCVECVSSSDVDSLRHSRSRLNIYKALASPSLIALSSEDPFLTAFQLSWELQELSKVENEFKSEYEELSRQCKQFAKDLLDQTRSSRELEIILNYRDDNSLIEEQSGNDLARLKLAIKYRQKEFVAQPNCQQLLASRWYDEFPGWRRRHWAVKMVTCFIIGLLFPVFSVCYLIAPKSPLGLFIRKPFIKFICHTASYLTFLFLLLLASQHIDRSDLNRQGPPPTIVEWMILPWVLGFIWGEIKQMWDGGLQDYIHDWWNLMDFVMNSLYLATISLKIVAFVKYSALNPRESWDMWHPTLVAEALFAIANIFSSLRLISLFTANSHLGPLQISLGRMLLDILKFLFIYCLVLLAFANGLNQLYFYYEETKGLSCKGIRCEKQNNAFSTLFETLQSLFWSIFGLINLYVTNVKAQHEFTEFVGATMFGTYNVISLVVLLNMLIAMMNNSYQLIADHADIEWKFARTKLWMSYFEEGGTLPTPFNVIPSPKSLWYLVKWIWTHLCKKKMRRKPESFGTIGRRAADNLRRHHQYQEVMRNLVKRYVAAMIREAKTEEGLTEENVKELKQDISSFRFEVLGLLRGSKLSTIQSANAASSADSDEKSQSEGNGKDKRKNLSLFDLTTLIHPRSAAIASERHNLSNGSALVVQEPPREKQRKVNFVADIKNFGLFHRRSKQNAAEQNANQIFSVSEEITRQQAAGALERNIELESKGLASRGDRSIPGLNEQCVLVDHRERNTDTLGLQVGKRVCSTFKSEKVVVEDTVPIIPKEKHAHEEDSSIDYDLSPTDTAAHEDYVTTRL
#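 Assay system: HEK293 cells with stable TRPC4beta plus mu-opioid receptor expression. Dosing: single dose. Measured by: Fluo4 Ca2+ flux fluorescence. Also added: DAMGO in two steps, submaximal then maximal. Read-out: B score from integrated Fluo4 fluorescence ratio.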
# TRPC4 PAM: allosteric potentiators of mouse TRPC4 channel | Q9QUQ5 | HEK293 TRPC4beta/mu-opioid, DAMGO EC20, Fluo-4 Ca2+ flux; active compounds read high | B-score at 10 µM | 0.42% of 310,000 active | AID 2227;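 active = B-score of calcium response area above 5 SD of library B-scores, with initial fluorescence ratio within 5 SD of library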;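 also: B-score of integrated fluorescence ratio over time as area under calcium response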
# FID counter: counter-screen for HCV NS3 helicase inhibitors: DNA intercalator displacement; inhibition, % at 7.9 µM; DNA fluorescent intercalator displacement, fluorescence; 0.17% of 290,000 active; in the data active = inhibition above about 37%;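 also: 0% = vehicle and 100% = reference compound; higher means more ethidium bromide displaced from hairpin DNA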
# TRPC4 act: TRPC4 (mouse) channel activation | 0.49% of 310,000 active | Q9QUQ5 | B-score at 10 µM | HEK293 TRPC4beta/mu-opioid, Fluo4 calcium fluorescence; active compounds read high;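 active = B-score above 5 SD of library B-scores, and initial fluorescence ratio not above library mean plus 5 SD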;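 also: positive B-score marks a calcium rise read as TRPC4 activation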
#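 System: HEK293 cells stably co-expressing mouse TRPC4beta and mu-opioid receptor; Schedule: Fluo4 dye loading 45 min at room temperature, 110 s recording; Detection: Fluo4 fluorescence, kinetic; Evaluation: B-scored integrated calcium fluorescence ratio; Controls: buffer (low) and maximal DAMGO (high).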
# TRPC4 spec 2: second check of whether TRPC6 inhibitors also affect mouse TRPC4; shares compounds with TRPC6 inhibitor; HEK293 TRPC4/MOR, membrane potential dye fluorescence; channel activated by saturating DAMGO dose; inhibition, % at 10 µM; 42% of 920 active;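 active = compounds whose fluorescence signal differed from control wells by over 3 SD, either direction, in both duplicate plates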
# TRPC4 spec: tests whether TRPC6 inhibitors also affect mouse TRPC4 | 61% of 920 active | HEK293 TRPC4/mu-opioid, membrane potential fluorescence | AID 2777 | activity change, negative = inhibition, % at 10 µM | shares compounds with TRPC6 inhibitor;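 active = rise or fall in signal beyond 3 SD of buffer-only wells in both replicate plates, either sign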;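 also: integrated kinetic ratio of fluorescence range over baseline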
# HEK293 MPD ctr 2-1: second counter-screen for TRPC6 inhibitors: parental HEK293 cells | shares compounds with TRPC6 inhibitor | signal change vs control, % at 10 µM | 31% of 920 active | parental HEK293 membrane potential dye fluorescence; maximal acetylcholine challenge after compound addition;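 active = membrane potential signal moving either way by over 3 SD of the maximum-effect control, in both duplicate plates, meaning non-specific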
# HEK293 MPD ctr-1: counter-screen for TRPC6 inhibitors: effect in parental HEK293 cells. shares compounds with TRPC6 inhibitor. parental HEK293 membrane potential dye fluorescence. membrane potential signal change, % at 10 µM. 60% of 920 active. AID 2780;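 active = membrane potential signal shifting up or down by more than 3 SD of buffer-only wells, on both duplicate plates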
# HEK293 MPD ctr-2: parental HEK293 nonspecific activity of TRPC6 modulators; membrane potential dye fluorescence; shares compounds with TRPC6 inhibitor; AID 488924; membrane potential signal change, % at 10 µM; 51% of 2,400 active;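 active = membrane potential signal moves up or down beyond 5 SD from buffer-only wells, on both duplicate plates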
# HEK293 MPD ctr 2-2: second counter-screen for TRPC6 modulators: effect in parental HEK293 cells | shares compounds with TRPC6 inhibitor | membrane potential dye fluorescence; after compound, maximal acetylcholine stimulation | inhibition, % at 10 µM | 14% of 2,400 active | AID 488926;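 active = membrane potential signal drops by more than 5 SD from the mean control signal, in both duplicate plates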;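 also: plate controls were acetylcholine ECmax control wells for no effect and buffer only wells for full effect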
# TRPC4 ctr mod: selectivity of TRPC6 modulators against mouse TRPC4 | shares compounds with TRPC6 inhibitor | HEK293 TRPC4/mu-opioid, membrane potential fluorescence | percent change from control (negative = decrease, positive = increase), % at 10 µM | 69% of 2,400 active | AID 488927;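 active = membrane potential signal moved up or down beyond 5 SD of buffer control wells, in both duplicate plates, actives on both sides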;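 also: plate controls were assay buffer wells for no effect and DAMGO maximal-effect wells for full effect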
# TRPC4/MOR inh 2: second check of whether TRPC6 modulators also affect mouse TRPC4; inhibition, % at 10 µM; 55% of 2,400 active; shares compounds with TRPC6 inhibitor; AID 488928; HEK293 TRPC4/mu-opioid, membrane potential dye fluorescence; stimulated with maximal-effect DAMGO;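 active = drop in membrane potential signal beyond 5 SD of the control wells in both duplicate plates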;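 also: TRPC4 counter screen for TRPC6 hits run under conditions tuned for TRPC6 not TRPC4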
# TRPC6 block conf: confirmation of mouse TRPC6 inhibitors; shares compounds with TRPC6 inhibitor; HEK293-TRPC6, membrane potential dye, ACh-evoked depolarization; inhibition, % at 10 µM; 43% of 3,300 active;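 active = fluorescence ratio falls more than 5 SD below the full-stimulation control mean, in both duplicate runs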;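 also: integrated fluorescence ratio of peak minus minimum over baseline after agonist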
# TRPC6 act confirm: confirmation of mouse TRPC6 activators. shares compounds with TRPC6 inhibitor. HEK293-TRPC6 membrane potential dye fluorescence, FDSS. activation, % at 10 µM. 11% of 2,800 active;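 active = ratio signal rise beyond 5 SD above unstimulated control wells' mean, seen in both duplicate runs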;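 also: plate controls were buffer EC0 wells for no effect and acetylcholine ECmax response for full effect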
# An asterisk follows results filed as active; i = inactive; x = no result shown.
SMILES,TRPC6 activator,TRPC6 inhibitor,TRPC4 block,TRPC4 PAM,FID counter,TRPC4 act,TRPC6 block conf,TRPC6 act confirm,others
Cc1cccc(-n2ncc3c2CCCC3NC(=O)C2CCOCC2)c1C (configuration not stated),i,i,i,i,-25,i,x,x,
O=[N+]([O-])c1nn(-c2ccc3c(c2)OCCO3)n(O)c1=NC1CCN(Cc2ccccc2)CC1,i,-8.6*,i,i,8,i,i,i,TRPC4 spec 2=i;TRPC4 spec=i;HEK293 MPD ctr 2-1=i;HEK293 MPD ctr-1=i
Cc1cc(N2CCOCC2)nc2ccc(NC(=O)CCC(=O)N3CCN(c4ccccc4F)CC3)cc12,i,-6.6*,i,i,-8,i,i,i,HEK293 MPD ctr-2=-67%*;HEK293 MPD ctr 2-2=i;TRPC4 ctr mod=-16%*;TRPC4/MOR inh 2=i
COc1ccc(C(=O)/C(C#N)=N/Nc2ccc([N+](=O)[O-])cc2)cc1,i,-5.7*,i,i,1,i,i,i,HEK293 MPD ctr-2=i;HEK293 MPD ctr 2-2=i;TRPC4 ctr mod=i;TRPC4/MOR inh 2=i
Cc1cccc(NS(=O)(=O)c2cccc(C(=O)NCC3(N4CCCCC4)CCCCC3)c2)c1,i,-5*,i,i,x,i,52%*,x,HEK293 MPD ctr-2=i;HEK293 MPD ctr 2-2=i;TRPC4 ctr mod=i;TRPC4/MOR inh 2=72%*
Cc1cccn2c(=O)c(C(=O)NCCCN3CC(C)CC(C)C3)c(O)nc12 (configuration not stated),i,-5.1*,i,i,x,73*,i,i,HEK293 MPD ctr-2=-140%*;HEK293 MPD ctr 2-2=i;TRPC4 ctr mod=i;TRPC4/MOR inh 2=i
CN(CC(=O)Nc1cccc(S(=O)(=O)N2CCCC2)c1)CC(=O)Nc1ccc(Cl)c(C(F)(F)F)c1,i,i,i,i,x,i,x,x,
Cc1ccc(C(=O)Nc2nc3ccccc3n2CCN2CCCC2)cc1,i,-11*,i,i,13,i,92%*,i,HEK293 MPD ctr-2=-130%*;HEK293 MPD ctr 2-2=74%*;TRPC4 ctr mod=-30%*;TRPC4/MOR inh 2=88%*
COc1ccc(N(CC(=O)NC2CCCCC2)C(=O)CCCC(=O)Nc2ccccn2)cc1,i,i,i,i,-39,i,x,x,
O=C(CN1C(=O)NC2(CCCCC2)C1=O)Oc1ccc2c(C(F)(F)F)cc(=O)oc2c1,i,i,i,i,x,i,x,x,
O=C(COC(=O)c1cc[n+]([O-])cc1)Nc1ccc(Cl)cc1C(F)(F)F,i,i,i,i,x,i,x,x,
Cn1cc(S(=O)(=O)N2CCOCC2)cc1C(=O)NCc1ccccc1Cl,i,i,i,i,-17,i,x,x,
O=C(NC1CCCCC1)C(c1ccc(F)cc1)N(C(=O)c1csnn1)C1CC1 (configuration not stated),i,i,i,i,-11,i,x,x,
COc1ccc(NS(=O)(=O)c2cccc(C(=O)NNC(=O)c3cncc(Br)c3)c2)cc1,i,i,i,i,x,i,x,x,
CCC(Cc1ccccc1)NS(=O)(=O)c1c(C)nc2scc(C)n2c1=O (configuration not stated),i,i,i,i,-4,i,x,x,
COc1ccc(CC(=O)Nc2c(C(=O)N3CCN(c4ccccc4OC)CC3)oc3ccccc23)cc1OC,i,i,i,i,-49,i,x,x,
Cc1ccc(S(=O)(=O)NNC(=O)C2CCN(Cc3ccccc3)CC2)cc1,i,-15*,i,i,4,i,84%*,i,TRPC4 spec 2=i;TRPC4 spec=i;HEK293 MPD ctr 2-1=-14%*;HEK293 MPD ctr-1=0.1%*
CN=C1c2cc3c(Br)c(OC)ccc3n2CCN1C,i,-8.3*,i,i,4,i,i,i,TRPC4 spec 2=i;TRPC4 spec=-14%*;HEK293 MPD ctr 2-1=10%*;HEK293 MPD ctr-1=-280%*
O=C(Nc1ccc(Cl)cc1Cl)c1cccc(N2C(=O)C=CC2=O)c1,i,i,i,i,x,i,x,x,
O=C(CN1C(=O)c2ccccc2C1=O)NCC1CCCO1 (configuration not stated),i,i,i,i,-1,i,x,x,
Nc1ccc(C23CC4CC(CC(CO)(C4)C2)C3)cc1,i,i,i,i,-4,i,x,x,
CC(=O)c1cccc(Nc2nc(=O)c3cccnc3s2)c1,i,i,i,i,-4,i,x,x,
O=C(COc1ccc(Cl)cc1Cl)NNC(=S)NCc1ccco1,i,-5.4*,i,i,-16,i,i,i,HEK293 MPD ctr-2=i;HEK293 MPD ctr 2-2=i;TRPC4 ctr mod=i;TRPC4/MOR inh 2=i
CN1CCC=C(C(=O)N2c3ccccc3Sc3ccc(Cl)cc32)C1,i,-5.4*,i,i,10,i,41%*,x,HEK293 MPD ctr-2=118%*;HEK293 MPD ctr 2-2=i;TRPC4 ctr mod=16%*;TRPC4/MOR inh 2=38%*
O=C(COc1cccc2cccnc12)N1CCc2ccccc2C1,i,-6.2*,i,i,-19,i,i,i,HEK293 MPD ctr-2=-126%*;HEK293 MPD ctr 2-2=i;TRPC4 ctr mod=-22%*;TRPC4/MOR inh 2=i
CCN1CCN(c2nc(-c3ccncc3)nc3ccccc23)CC1,i,i,i,i,19,i,x,x,
